Source: ChEMBL document CHEMBL3792365, “Dioxol and dihydrodioxin analogs of 2- and 3-phenylacetonitriles as potent anti-cancer agents with nanomolar activity against a variety of human cancer cells” (2016)

Key:
Type in all cases: functional
[1] = Growth inhibition of human SNB75 cells at 10 uM after 48 hrs by sulforhodamine B assay; settings: SNB-75, 48 h, values are per cent of control
Malme-3M = assay: Growth inhibition of human MALME-3M cells at 10 uM after 48 hrs by sulforhodamine B assay; settings: values are per cent of control
[2] = Growth inhibition of human UACC257 cells at 10 uM after 48 hrs by sulforhodamine B assay; settings: UACC-257, 48 h, values are per cent of control
[3] = Growth inhibition of human OVCAR3 cells at 10 uM after 48 hrs by sulforhodamine B assay; settings: OVCAR-3, 48 h, values are per cent of control
[4] = Growth inhibition of human OVCAR5 cells at 10 uM after 48 hrs by sulforhodamine B assay; settings: OVCAR-5, 48 h, values are per cent of control
[5] = Growth inhibition of human SKOV3 cells at 10 uM after 48 hrs by sulforhodamine B assay; settings: SK-OV-3, 48 h, values are per cent of control
A498 = assay: Growth inhibition of human A498 cells at 10 uM after 48 hrs by sulforhodamine B assay; settings: A498, 48 h, values are per cent of control
[6] = Growth inhibition of human UO31 cells at 10 uM after 48 hrs by sulforhodamine B assay; settings: UO-31, 48 h, values are per cent of control
[7] = Growth inhibition of human PC3 cells at 10 uM after 48 hrs by sulforhodamine B assay; settings: PC-3, 48 h, values are per cent of control
MCF7 = assay: Growth inhibition of human MCF7 cells at 10 uM after 48 hrs by sulforhodamine B assay; settings: MCF7, 48 h, values are per cent of control
MDA-MB-231 [8] = assay: Growth inhibition of human MDA-MB-231 cells at 10 uM after 48 hrs by sulforhodamine B assay; settings: MDA-MB-231, 48 h, values are per cent of control
CCRF-CEM [9] = assay: Growth inhibition of human CCRF-CEM cells after 48 hrs by sulforhodamine B assay
How it was run: (§1)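 Five-dose testing against a 60-line human tumor cell panel. GI50 is the drug concentration giving a 50% reduction in net protein increase relative to untreated control cells.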

[10] = Growth inhibition of human MOLT4 cells after 48 hrs by sulforhodamine B assay; settings: MOLT-4, 48 h
How it was run: (§2)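 Five-dose concentration series run across a panel of 60 human tumour cell lines. GI50 is taken as the drug concentration giving a 50% reduction in net protein increase relative to untreated control cells.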

[11] = Growth inhibition of human RPMI8226 cells after 48 hrs by sulforhodamine B assay; settings: RPMI-8226, 48 h; how it was run: as §2
SR = assay: Growth inhibition of human SR cells after 48 hrs by sulforhodamine B assay; how it was run: as §2
A549 = assay: Growth inhibition of human A549/ATCC cells after 48 hrs by sulforhodamine B assay; settings: A549, 48 h; how it was run: as §1
[12] = Growth inhibition of human HOP62 cells after 48 hrs by sulforhodamine B assay; settings: HOP-62, 48 h; how it was run: as §1
[13] = Growth inhibition of human HOP92 cells after 48 hrs by sulforhodamine B assay; settings: HOP-92, 48 h; how it was run: as §1
NCI-H23 = assay: Growth inhibition of human NCI-H23 cells after 48 hrs by sulforhodamine B assay; settings: NCI-H23, 48 h; how it was run: as §2
[14] = Growth inhibition of human COLO205 cells after 48 hrs by sulforhodamine B assay; settings: COLO 205, 48 h; how it was run: as §1
[15] = Growth inhibition of human HCC2998 cells after 48 hrs by sulforhodamine B assay; settings: HCC 2998, 48 h; how it was run: as §1
[16] = Growth inhibition of human HCT116 cells after 48 hrs by sulforhodamine B assay; settings: HCT-116, 48 h; how it was run: as §1
[17] = Growth inhibition of human HCT15 cells after 48 hrs by sulforhodamine B assay; settings: HCT-15, 48 h; how it was run: as §1
[18] = Growth inhibition of human SW620 cells after 48 hrs by sulforhodamine B assay; settings: SW-620, 48 h; how it was run: as §2
[19] = Growth inhibition of human SNB19 cells after 48 hrs by sulforhodamine B assay; settings: SNB-19, 48 h; how it was run: as §2
U-251 = assay: Growth inhibition of human U251 cells after 48 hrs by sulforhodamine B assay; settings: U-251, 48 h; how it was run: as §2
M14 = assay: Growth inhibition of human M14 cells after 48 hrs by sulforhodamine B assay; settings: M14, 48 h; how it was run: as §1
MDA-MB-435 = assay: Growth inhibition of human MDA-MB-435 cells after 48 hrs by sulforhodamine B assay; settings: MDA-MB-435, 48 h; how it was run: as §1
SK-MEL-5 = assay: Growth inhibition of human SK-MEL-5 cells after 48 hrs by sulforhodamine B assay; settings: SK-MEL-5, 48 h; how it was run: as §2
[20] = Growth inhibition of human UACC62 cells after 48 hrs by sulforhodamine B assay; settings: UACC-62, 48 h
How it was run: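 Five-dose testing across the 60-line human tumour cell panel. GI50 is the drug concentration that gives a 50% reduction in net protein increase relative to control cells.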

[21] = Growth inhibition of human SKOV3 cells after 48 hrs by sulforhodamine B assay; settings: SK-OV-3, 48 h; how it was run: as §2
ACHN = assay: Growth inhibition of human ACHN cells after 48 hrs by sulforhodamine B assay; how it was run: as §1
CCRF-CEM [22] = assay: Growth inhibition of human CCRF-CEM cells at 10 uM after 48 hrs by sulforhodamine B assay; settings: values are per cent of control
[23] = Growth inhibition of human HL-60(TB) cells at 10 uM after 48 hrs by sulforhodamine B assay; settings: HL-60, 48 h, values are per cent of control
K562 = assay: Growth inhibition of human K562 cells at 10 uM after 48 hrs by sulforhodamine B assay; settings: K562, 48 h, values are per cent of control
[24] = Growth inhibition of human MOLT4 cells at 10 uM after 48 hrs by sulforhodamine B assay; settings: MOLT-4, 48 h, values are per cent of control
[25] = Growth inhibition of human RPMI8226 cells at 10 uM after 48 hrs by sulforhodamine B assay; settings: RPMI-8226, 48 h, values are per cent of control
[26] = Growth inhibition of human HOP92 cells at 10 uM after 48 hrs by sulforhodamine B assay; settings: HOP-92, 48 h, values are per cent of control
HT-29 = assay: Growth inhibition of human HT-29 cells at 10 uM after 48 hrs by sulforhodamine B assay; settings: HT-29, 48 h, values are per cent of control
KM12 = assay: Growth inhibition of human KM12 cells at 10 uM after 48 hrs by sulforhodamine B assay; settings: KM12, 48 h, values are per cent of control
[27] = Growth inhibition of human PC3 cells after 48 hrs by sulforhodamine B assay; settings: PC-3, 48 h; how it was run: as §2
MDA-MB-231 [28] = assay: Growth inhibition of human MDA-MB-231 cells after 48 hrs by sulforhodamine B assay; settings: MDA-MB-231, 48 h; how it was run: as §1
[29] = Growth inhibition of human Hs 578T cells after 48 hrs by sulforhodamine B assay; how it was run: as §1
MDA-MB-468 = assay: Growth inhibition of human MDA-MB-468 cells after 48 hrs by sulforhodamine B assay; settings: MDA-MB-468, 48 h; how it was run: as §1

With `N#C/C(=C\c1cc2ccccc2s1)c1ccc2c(c1)OCO2` as the molecule, how does the growth, % of control at 10 µM [1] read?
The growth, % of control at 10 µM was 0.5%.

And the growth, % of control at 10 µM (Malme-3M)?
The growth, % of control at 10 µM was 55.1%.

What about the growth, % of control at 10 µM [2] of the same molecule?
The growth, % of control at 10 µM was 72.8%.

What about the growth, % of control at 10 µM [3] of the same molecule?
Its growth, % of control at 10 µM is -29.5%.

And the growth, % of control at 10 µM [4]?
The growth, % of control at 10 µM was 50.4%.

And the growth, % of control at 10 µM [5]?
Its growth, % of control at 10 µM is 20.7%.

And the growth, % of control at 10 µM (A498)?
Its growth, % of control at 10 µM is -7.5%.

What about the growth, % of control at 10 µM [6] of the same molecule?
Its growth, % of control at 10 µM is 34.9%.

What about the growth, % of control at 10 µM [7] of the same molecule?
The growth, % of control at 10 µM was 25.8%.

And the growth, % of control at 10 µM (MCF7)?
Its growth, % of control at 10 µM is 16.3%.

What about the growth, % of control at 10 µM (MDA-MB-231 [8]) of the same molecule?
The growth, % of control at 10 µM was 24.3%.

And the GI50 (CCRF-CEM [9])?
Its GI50 is 50 nM.

What about the GI50 [10] of the same molecule?
Its GI50 is 70 nM.

And the GI50 [11]?
The GI50 was 190 nM.

And the GI50 (SR)?
The GI50 was 30 nM.

And the GI50 (A549)?
The GI50 was 90 nM.

And the GI50 [12]?
Its GI50 is 70 nM.

And the GI50 [13]?
The GI50 was 17000 nM.

What about the GI50 (NCI-H23) of the same molecule?
Its GI50 is 320 nM.

What about the GI50 [14] of the same molecule?
Its GI50 is 30 nM.

What about the GI50 [15] of the same molecule?
Its GI50 is 270 nM.

And the GI50 [16]?
Its GI50 is 40 nM.

And the GI50 [17]?
The GI50 was 40 nM.

And the GI50 [18]?
The GI50 was 50 nM.

And the GI50 [19]?
Its GI50 is 230 nM.

What about the GI50 (U-251) of the same molecule?
The GI50 was 60 nM.

And the GI50 (M14)?
The GI50 was 40 nM.

And the GI50 (MDA-MB-435)?
The GI50 was 20 nM.

And the GI50 (SK-MEL-5)?
Its GI50 is 60 nM.

And the GI50 [20]?
Its GI50 is 60 nM.

And the GI50 [21]?
The GI50 was 60 nM.

What about the GI50 (ACHN) of the same molecule?
The GI50 was 60 nM.

What about the growth, % of control at 10 µM (CCRF-CEM [22]) of the same molecule?
Its growth, % of control at 10 µM is 16.8%.

What about the growth, % of control at 10 µM [23] of the same molecule?
The growth, % of control at 10 µM was 0.5%.

What about the growth, % of control at 10 µM (K562) of the same molecule?
Its growth, % of control at 10 µM is 18.8%.

What about the growth, % of control at 10 µM [24] of the same molecule?
Its growth, % of control at 10 µM is 17.4%.

And the growth, % of control at 10 µM [25]?
Its growth, % of control at 10 µM is 9.3%.

And the growth, % of control at 10 µM [26]?
The growth, % of control at 10 µM was 60.8%.

And the growth, % of control at 10 µM (HT-29)?
Its growth, % of control at 10 µM is 5%.

And the growth, % of control at 10 µM (KM12)?
Its growth, % of control at 10 µM is 6%.

And the GI50 [27]?
Its GI50 is 60 nM.

What about the GI50 (MDA-MB-231 [28]) of the same molecule?
Its GI50 is 180 nM.

And the GI50 [29]?
Its GI50 is 80 nM.

What about the GI50 (MDA-MB-468) of the same molecule?
The GI50 was 380 nM.

Which results are given for `COc1cc(/C(C#N)=C/c2ccc3c(c2)OCCO3)cc(OC)c1OC`?
growth, % of control at 10 µM [1]: 17.1%; growth, % of control at 10 µM (Malme-3M): 64.3%; growth, % of control at 10 µM [2]: 76%; growth, % of control at 10 µM [4]: 49.1%; growth, % of control at 10 µM [5]: 17.6%; growth, % of control at 10 µM (A498): -11%; growth, % of control at 10 µM [6]: 23.9%; growth, % of control at 10 µM [7]: 26.5%; growth, % of control at 10 µM (MCF7): 14.6%; growth, % of control at 10 µM (MDA-MB-231 [8]): 13.7%; GI50 (CCRF-CEM [9]): 210 nM; GI50 [10]: 620 nM; GI50 [11]: 60 nM; GI50 (SR): 60 nM; GI50 (A549): 60 nM; GI50 [12]: 50 nM; GI50 [13]: 120 nM; GI50 (NCI-H23): 160 nM; GI50 [14]: 120 nM; GI50 [15]: 140 nM; GI50 [16]: 30 nM; GI50 [17]: 40 nM; GI50 [18]: 40 nM; GI50 [19]: 190 nM; GI50 (U-251): 50 nM; GI50 (M14): 30 nM; GI50 (MDA-MB-435): 20 nM; GI50 (SK-MEL-5): 30 nM; GI50 [20]: 30 nM; GI50 [21]: 40 nM; GI50 (ACHN): 80 nM; growth, % of control at 10 µM (CCRF-CEM [22]): 0.4%; growth, % of control at 10 µM [23]: -46.3%; growth, % of control at 10 µM (K562): 7.5%; growth, % of control at 10 µM [24]: -14.3%; growth, % of control at 10 µM [25]: 39.2%; growth, % of control at 10 µM [26]: -1.7%; growth, % of control at 10 µM (HT-29): 0.4%; growth, % of control at 10 µM (KM12): 2%; GI50 [27]: 60 nM; GI50 (MDA-MB-231 [28]): 170 nM; GI50 [29]: 70 nM; GI50 (MDA-MB-468): 30 nM
